Reference: ChEMBL document CHEMBL1828575, “Design, synthesis and antiproliferative activities of biarylolefins based on polyhydroxylated and carbohydrate scaffolds” (Eur J Med Chem, 2011)
The source made the active and inactive calls. The rule behind the calls is not given here.

What was measured:
[1] = organism: Ovis aries; test: Inhibition of sheep brain tubulin polymerization at 10 uM
Method in brief: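 Microtubule protein from sheep brain, purified by two assembly/disassembly cycles (37 °C/0 °C), in 100 mM MES pH 6.6, 1 mM EGTA, 0.5 mM MgCl₂. Compounds in DMSO were tested at a single concentration, with incubation at 37 °C for 10 min and then 0 °C for 5 min before measuring assembly rate, following a modified Guénard protocol.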

[2] = Cytotoxicity against human NCI60 cells assessed as cellular growth at 10 uM after 48 hrs by SRB assay relative to untreated control; format: functional
Method in brief: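 NCI-60 panel lines grown in RPMI 1640 with 5% FBS and 2 mM L-glutamine. Plated at 5000–40,000 cells/well and preincubated 24 h at 37 °C, 5% CO₂, with time-zero plates fixed in TCA. Compounds, dissolved in DMSO and diluted in medium, were applied for 48 h. Cells were TCA-fixed (10% final for adherent, 16% for suspension) and stained with 0.4% SRB in 1% acetic acid. Dye was solubilised in 10 mM Tris base and read at 515 nm; growth was expressed as a percentage of untreated control.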

[3] = test system: HCT-15; test: Cytotoxicity against human HCT15 cells at 10^-5 M after 72 hrs by MTS assay; format: functional; conditions: HCT-15, 72 h, read-out: GI
Method in brief: (§1)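 Cells grown in RPMI with 10% fetal calf serum, penicillin, streptomycin and fungizone under 5% CO₂. Plated in 96-well plates and dosed 24 h later with compound in DMSO (1% final DMSO; controls got DMSO alone). After 72 h, MTS was added for 3 h at 37 °C and A490 read. Inhibition = (1 − OD treated/OD control) × 100, in triplicate.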

[4] = test system: PC-3; test: Cytotoxicity against human PC3 cells at 10^-6 M after 72 hrs by MTS assay; format: functional; conditions: PC-3, 72 h, read-out: GI
Method in brief: (§2)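 Preliminary screen at 10^-5 and 10^-6 M. Cells were grown in RPMI with 10% fetal calf serum plus penicillin, streptomycin and fungizone under 5% CO₂, plated in 96-well plates, and dosed 24 h later from DMSO stocks (1% DMSO final, same in controls). After 72 h, MTS was added for 3 h at 37 °C and absorbance read at 490 nm. Inhibition was calculated as (1 − OD treated/OD control) × 100, in triplicate.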

[5] = test system: PC-3; test: Cytotoxicity against human PC3 cells at 10^-5 M after 72 hrs by MTS assay; format: functional; conditions: PC-3, 72 h, read-out: GI; method in brief: as §2
[6] = test system: A549; test: Cytotoxicity against human A549 cells at 10^-5 M after 72 hrs by MTS assay; format: functional; conditions: A549, 72 h, read-out: GI; method in brief: as §1
[7] = test system: HT-29; test: Cytotoxicity against human HT-29 cells at 10^-5 M after 72 hrs by MTS assay; format: functional; conditions: HT-29, 72 h, read-out: GI; method in brief: as §1
[8] = test system: K562; test: Cytotoxicity against human K562 cells at 10^-5 M after 72 hrs by MTS assay; format: functional; conditions: K562, 72 h, read-out: GI; method in brief: as §1
[9] = test system: HL-60; test: Cytotoxicity against human HL60 cells at 10^-6 M after 72 hrs by MTS assay; format: functional; conditions: HL-60, 72 h, read-out: GI; method in brief: as §1
[10] = test system: OVCAR-8; test: Cytotoxicity against human OVCAR8 cells at 10^-5 M after 72 hrs by MTS assay; format: functional; conditions: OVCAR-8, 72 h, read-out: GI; method in brief: as §2
[11] = test system: MCF7; test: Cytotoxicity against human MCF7 cells at 10^-5 M after 72 hrs by MTS assay; format: functional; conditions: MCF7, 72 h, read-out: GI
[12] = test system: HCT-116; test: Cytotoxicity against human HCT116 cells at 10^-6 M after 72 hrs by MTS assay; format: functional; conditions: HCT-116, 72 h, read-out: GI; method in brief: as §1
[13] = test system: HCT-116; test: Cytotoxicity against human HCT116 cells at 10^-5 M after 72 hrs by MTS assay; format: functional; conditions: HCT-116, 72 h, read-out: GI; method in brief: as §1
[14] = Cytotoxicity against human MDA231 cells at 10^-5 M after 72 hrs by MTS assay; format: functional; conditions: MDA-MB-231, 72 h, read-out: GI; method in brief: as §2
[15] = test system: OVCAR-8; test: Cytotoxicity against human OVCAR8 cells at 10^-6 M after 72 hrs by MTS assay; format: functional; conditions: OVCAR-8, 72 h, read-out: GI; method in brief: as §2
[16] = test system: SK-OV-3; test: Cytotoxicity against human SKOV3 cells at 10^-6 M after 72 hrs by MTS assay; format: functional; conditions: SK-OV-3, 72 h, read-out: GI; method in brief: as §2
[17] = Cytotoxicity against human HL60R cells at 10^-5 M after 72 hrs by MTS assay; format: functional, HL-60; conditions: read-out: GI; method in brief: as §1
[18] = test system: MCF7; test: Cytotoxicity against human MCF7 cells at 10^-6 M after 72 hrs by MTS assay; format: functional; conditions: MCF7, 72 h, read-out: GI
[19] = test system: HT-29; test: Cytotoxicity against human HT-29 cells at 10^-6 M after 72 hrs by MTS assay; format: functional; conditions: HT-29, 72 h, read-out: GI; method in brief: as §1
[20] = Cytotoxicity against human MDA231 cells at 10^-6 M after 72 hrs by MTS assay; format: functional; conditions: MDA-MB-231, 72 h, read-out: GI; method in brief: as §2
[21] = test system: SF-268; test: Cytotoxicity against human SF268 cells at 10^-5 M after 72 hrs by MTS assay; format: functional; conditions: SF-268, 72 h, read-out: GI; method in brief: as §2
[22] = test system: HCT-15; test: Cytotoxicity against human HCT15 cells at 10^-6 M after 72 hrs by MTS assay; format: functional; conditions: HCT-15, 72 h, read-out: GI; method in brief: as §1
[23] = Cytotoxicity against human HL60R cells at 10^-6 M after 72 hrs by MTS assay; format: functional; conditions: read-out: GI; method in brief: as §1
[24] = test system: SF-268; test: Cytotoxicity against human SF268 cells at 10^-6 M after 72 hrs by MTS assay; format: functional; conditions: SF-268, 72 h, read-out: GI; method in brief: as §2
[25] = test system: A549; test: Cytotoxicity against human A549 cells at 10^-6 M after 72 hrs by MTS assay; format: functional; conditions: A549, 72 h, read-out: GI; method in brief: as §1
[26] = test system: SK-OV-3; test: Cytotoxicity against human SKOV3 cells at 10^-5 M after 72 hrs by MTS assay; format: functional; conditions: SK-OV-3, 72 h, read-out: GI; method in brief: as §2
[27] = test system: K562; test: Cytotoxicity against human K562 cells at 10^-6 M after 72 hrs by MTS assay; format: functional; conditions: K562, 72 h, read-out: GI; method in brief: as §1
[28] = test system: MIA PaCa-2; test: Cytotoxicity against human MIAPaCa2 cells at 10^-6 M after 72 hrs by MTS assay; format: functional; conditions: MIA PaCa-2, 72 h, read-out: GI
[29] = test system: MIA PaCa-2; test: Cytotoxicity against human MIAPaCa2 cells at 10^-5 M after 72 hrs by MTS assay; format: functional; conditions: MIA PaCa-2, 72 h, read-out: GI
[30] = test system: HL-60; test: Cytotoxicity against human HL60 cells at 10^-5 M after 72 hrs by MTS assay; format: functional; conditions: HL-60, 72 h, read-out: GI; method in brief: as §1

Structure (SMILES) | tubulin polymerization inhibition call (active/not active) [1] | inhibition of growth at 10 µM [3] | inhibition of growth at 1 µM [4] | inhibition of growth at 10 µM [5] | inhibition of growth at 10 µM [6] | inhibition of growth at 10 µM [7] | inhibition of growth at 10 µM [8] | inhibition of growth at 1 µM [9] | inhibition of growth at 10 µM [10] | inhibition of growth at 10 µM [11] | inhibition of growth at 1 µM [12] | inhibition of growth at 10 µM [13] | inhibition of growth at 10 µM [14] | inhibition of growth at 1 µM [15] | inhibition of growth at 1 µM [16] | inhibition of growth at 10 µM [17] | inhibition of growth at 1 µM [18] | inhibition of growth at 1 µM [19] | inhibition of growth at 1 µM [20] | inhibition of growth at 10 µM [21] | also measured
COc1cc([C@@H]2c3cc4c(cc3C[C@H]3COC(=O)[C@@H]32)OCO4)cc(OC)c1OC | Active | – | – | – | – | – | – | – | – | – | – | – | – | – | – | – | – | – | – | – | –
COc1cc(C(=C2O[C@@H]([C@H]3COC(C)(C)O3)[C@H]3OC(C)(C)O[C@@H]23)c2cc(OC)c(OC)c(OC)c2)cc(OC)c1OC | – | – | – | – | – | – | – | – | – | – | – | – | – | – | – | – | – | – | – | – | Activity [2]: 105%
COc1cc(C(=C2O[C@@H]([C@H](O)CO)[C@H]3OC(C)(C)O[C@@H]23)c2cc(OC)c(OC)c(OC)c2)cc(OC)c1OC | – | – | – | – | – | – | – | – | – | – | – | – | – | – | – | – | – | – | – | – | Activity [2]: 103%
COc1ccc(C(=C(COC(C)=O)COC(C)=O)c2cc(OC)c(OC)c(OC)c2)cc1O[Si](C)(C)C(C)(C)C | inactive | – | – | – | – | – | – | – | – | – | – | – | – | – | – | – | – | – | – | – | –
COc1cc(C(=C(COC(C)=O)COC(C)=O)c2ccc3ccccc3c2)cc(OC)c1OC | inactive | 65% | 18% | 62% | 45% | 22% | 83% | 11% | 6% | 17% | 0% | 20% | 74% | 0% | 12% | 41% | 10% | 0% | 0% | 81% | inhibition of growth at 1 µM [22]: 8%; inhibition of growth at 1 µM [23]: 19%; inhibition of growth at 1 µM [24]: 17%; inhibition of growth at 1 µM [25]: 3%; inhibition of growth at 10 µM [26]: 46%; inhibition of growth at 1 µM [27]: 12%; inhibition of growth at 1 µM [28]: 4%; inhibition of growth at 10 µM [29]: 15%; inhibition of growth at 10 µM [30]: 82%
COc1cc(C(=C(CO)CO)c2cc(OC)c(OC)c(OC)c2)cc(OC)c1OC | inactive | 22% | 18% | 26% | 13% | 0% | 25% | 17% | 0% | 31% | 6% | 0% | 42% | 0% | 13% | 0% | 8% | 0% | 0% | 35% | inhibition of growth at 1 µM [22]: 8%; inhibition of growth at 1 µM [23]: 17%; inhibition of growth at 1 µM [24]: 13%; inhibition of growth at 1 µM [25]: 0%; inhibition of growth at 10 µM [26]: 14%; inhibition of growth at 1 µM [27]: 4%; inhibition of growth at 1 µM [28]: 0%; inhibition of growth at 10 µM [29]: 0%; inhibition of growth at 10 µM [30]: 40%
COc1cc(/C(=C2\O[C@@H]([C@H]3COC(C)(C)O3)[C@H]3OC(C)(C)O[C@@H]23)c2cccc([N+](=O)[O-])c2)cc(OC)c1OC | – | 5% | 2% | 0% | 12% | 0% | 9% | 2% | 0% | 11% | 5% | 8% | 16% | 0% | 15% | 29% | 7% | 7% | 0% | 20% | inhibition of growth at 1 µM [22]: 6%; inhibition of growth at 1 µM [23]: 13%; inhibition of growth at 1 µM [24]: 12%; inhibition of growth at 1 µM [25]: 10%; inhibition of growth at 10 µM [26]: 40%; inhibition of growth at 1 µM [27]: 8%; inhibition of growth at 1 µM [28]: 4%; inhibition of growth at 10 µM [29]: 0%; inhibition of growth at 10 µM [30]: 22%
